This is a sample that favours compounds with a hit; in the whole collection about 1.6% have one here.
LANA-H2B inh: blockers of LANA interaction with H2A/H2B – biochemical, FP readout, HTS, primary screen; inhibition, % (no concentration beside the values); cell-free LANA-H2A/H2B peptide, fluorescence polarization; Protein LANA1 (Human herpesvirus 8 type P (isolate GK18)), Q9QR71; AID 2629, 2010; 320,000 compounds, 0.6% hits; in the data active = inhibition mostly above about 10%, no sharp cut-off; inactive = mostly below about 6.7%
JMJD2C inh: inhibitors of GASC-1 histone demethylase, primary screen, biochemical, fluorescence, DELFIA europium. GST-JMJD2C(1-420) H3K9me3 demethylation. inhibition, % at 2.35 µM. 330,000 compounds, 0.069% hits. AID 2099, 2009;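 active = more than half of a compound's replicate wells show inhibition beyond 50%, single wells judged on their own value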;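 also: signal counts dimethyl H3K9 product captured on neutravidin plate; 0% = median of DMSO wells and 100% = 0.3 times that DMSO median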
DSG3 Ab inh: inhibitors of pemphigus antibody binding to DSG3, primary screen, biochemical, bead-based, flow cytometry, scFv-GFP; Desmoglein-3 (Homo sapiens), P32926; DSG3-coupled beads, scFv-anti-DSG3-GFP binding; active compounds read low; binding (percent of control), % at 10 µM; 310,000 compounds, 0.48% hits; AID 588358, 2011;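 active = binding more than 3 SD below its plate's average and above zero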;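 also: hits lower antibody fragment binding to DSG3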
Target sequence (P32926 whole entry, looked up, the tested form may be a part): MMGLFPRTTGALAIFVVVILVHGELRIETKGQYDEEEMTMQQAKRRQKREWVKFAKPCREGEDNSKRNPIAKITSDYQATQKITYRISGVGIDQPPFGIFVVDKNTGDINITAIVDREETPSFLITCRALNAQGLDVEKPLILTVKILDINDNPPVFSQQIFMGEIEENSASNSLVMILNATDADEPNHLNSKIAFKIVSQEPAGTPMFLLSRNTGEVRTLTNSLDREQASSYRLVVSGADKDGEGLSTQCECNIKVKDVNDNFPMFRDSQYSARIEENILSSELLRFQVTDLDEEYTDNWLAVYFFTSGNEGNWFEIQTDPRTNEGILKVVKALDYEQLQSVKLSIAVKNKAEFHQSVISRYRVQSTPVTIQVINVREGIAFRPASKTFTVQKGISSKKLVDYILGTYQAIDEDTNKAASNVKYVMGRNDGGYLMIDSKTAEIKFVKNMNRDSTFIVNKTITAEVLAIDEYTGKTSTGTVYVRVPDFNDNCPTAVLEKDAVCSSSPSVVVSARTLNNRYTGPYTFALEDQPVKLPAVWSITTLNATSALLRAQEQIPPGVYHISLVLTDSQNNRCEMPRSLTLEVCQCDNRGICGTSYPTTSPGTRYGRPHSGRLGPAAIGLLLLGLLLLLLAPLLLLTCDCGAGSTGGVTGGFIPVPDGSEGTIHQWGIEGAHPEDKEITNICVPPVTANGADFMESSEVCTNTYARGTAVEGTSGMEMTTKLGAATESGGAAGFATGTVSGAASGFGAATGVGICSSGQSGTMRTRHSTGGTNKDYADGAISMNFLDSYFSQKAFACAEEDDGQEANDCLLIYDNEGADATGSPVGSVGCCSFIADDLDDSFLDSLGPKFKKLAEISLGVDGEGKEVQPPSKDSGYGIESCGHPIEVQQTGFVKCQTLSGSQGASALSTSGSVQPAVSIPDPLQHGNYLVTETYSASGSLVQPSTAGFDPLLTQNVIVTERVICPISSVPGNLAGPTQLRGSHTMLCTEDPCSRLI
HDAC3 inh: HDAC3 deacetylase inhibitors, primary screen, biochemical, fluorescence, cell-free homogeneous | Histone deacetylase 3 (Homo sapiens), O15379 | recombinant HDAC3, fluorogenic peptide/trypsin coupled | inhibition, % at 8.3 µM | 320,000 compounds, 0.15% hits; in the data active = inhibition above about 26%, passing the limit was not always enough
Arr AP2 block: inhibitors of beta-arrestin/AP2 binding, primary screen, biochemical, GPCR trafficking, flow cytometry; 340,000 compounds, 0.31% hits; inhibition, % at 10 µM; AID 504490, 2011; FITC-arrestin peptide / GST-AP2 beads; AP2 beta2 appendage carries R879A mutation;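 active = inhibition above a set limit, near 3 SD of compounds lacking own fluorescence, cut at about 54% in these data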;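 also: plate controls were DMSO wells for no effect and 5 µM unlabelled arrestin peptide for full effect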
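System: GST-tagged AP2 beta2-adaptin appendage (R879A) on 4 µm glutathione beads / Reagent: FITC-arrestin peptide, 50 nM / Detection: HyperCyt-sampled flow cytometry, FL1 channel, ex 488/em 535 nm / Timing: 12 min plus 1 h, RT / Buffer or medium: PBS plus Tween 20 (0.05%) and BSA (0.1%)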
T cell HTS: modulators of CD8 T cell-vesicle binding, primary screen, mouse 2C CD8+ T cells, flow cytometry; 2C CD8+ T cell-vesicle binding; active compounds read low; response (vesicle binding), % at 7 µM; 330,000 compounds, 0.068% hits;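 active = response, share of CD8 T cells binding vesicles, and their 90th percentile fluorescence all below set limits, cut at about 80% in these data, passing the limit was not always enough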;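 also: values below 100% mean blocked vesicle binding to the CD8+ T cells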
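Material: murine 2C transgenic CD8+ T lymphocytes / Also added: QL9-peptide-loaded Drosophila micro-vesicles bearing Ld, ICAM-1 and B7-1 / Schedule: binding step 1.5 h, 37 °C, antibody labelling 20 min, ice / Signal: flow cytometry, PE anti-B7-1 (FL2) versus Alexa647 anti-CD8 (FL8), PFA-fixed / Evaluation: percent CD8+ FL2 mean versus row control / Benchmarks: naked versus QL9-loaded vesicles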
* marks the source's active call; other numbers are inactive results; i = inactive; ? = inconclusive; . = not tested or not shown.

SMILES | LANA-H2B inh | JMJD2C inh | DSG3 Ab inh | HDAC3 inh | Arr AP2 block | T cell HTS
COc1ccccc1NS(=O)(=O)c1ccc(C(=O)NCC2(N(C)C)CCCCC2)cc1 | 3.9 | -13.1 | 113.8 | 4.0 | -5.2 | 258.8
Cn1nc(-c2ccc(Cl)cc2)c2cc(C(=O)N3CCN(c4ccccn4)CC3)sc21 | 0.9 | 8.4 | -3.6* | -2.4 | 16.4 | 366.8
Cc1ccc(N(CC(=O)Nc2cc(Cl)ccc2Oc2ccccc2)S(C)(=O)=O)c(C)c1 | -6.1 | -1.7 | 104.7 | 17.1 | 0.9 | 194.3
COc1cc(C(=O)NCC(=O)NCCN2C(=O)S/C(=C\c3ccccc3Cl)C2=O)cc(OC)c1OC | -0.7 | 3.2 | 97.3 | 2.9 | 6.0 | 853.6
O=C(N/N=C\c1ccc(-c2ccc([N+](=O)[O-])cc2)o1)C1COc2ccccc2O1 (stereo not drawn) | -0.5 | 8.9 | 92.1 | 13.1 | -2.1 | 184.0
Cc1ccc2oc(-c3cccc(N)c3)nc2c1 | -1.4 | 13.6 | 103.3 | -73.1 | 7.6 | 406.1
CC(NC(=O)c1c(Cl)cnn1C)C1CCCO1 (stereo not drawn) | -0.3 | 0.6 | 102.1 | -0.7 | -12.8 | 367.7
c1ccc2c(c1)Oc1ccccc1S2 | 41.6* | -1.6 | 103.4 | -1.1 | 5.8 | 926.3
NS(=O)(=O)c1cccc(NC(=O)COc2ncnc3c2cnn3-c2ccccc2)c1 | 130.7* | 5.7 | 100.1 | -3.2 | 38.8 | 111.0
COc1cc(/C=C2\SC(=O)N(CCNC(=O)c3sc4cc(F)ccc4c3Cl)C2=O)cc(OC)c1OC | 15.2* | 2.2 | 106.4 | 6.1 | 11.2 | 330.0
Cc1noc(C)c1CSc1ncnc2sc3c(c12)CCCCC3 | 3.4 | 7.3 | 103.6 | 3.4 | 6.1 | 433.7
COc1cc(OC)cc(C2C(C#N)=C(N)Oc3n[nH]c(-c4cccnc4)c32)c1 (stereo not drawn) | -0.9 | 1.3 | 85.0 | -2.5 | 3.3 | 260.3
COc1ccc(-n2cc(CNCCc3cscn3)c(-c3ccccc3Cl)n2)cc1 | -2.5 | 51.5* | . | -4.9 | . | 217.5
NNC(=O)c1nn(-c2ccc(Cl)cc2)ccc1=O | 5.2 | 55.0* | 100.3 | -5.9 | -4.5 | 814.9
CSc1nnc2c(n1)c(C)nn2-c1cccc(C)c1 | 6.5 | -1.3 | 86.2* | 0.8 | 37.9 | 671.7
CCOC(=O)C1=C(COC(=O)CCNS(=O)(=O)c2ccc(C)c(C)c2)NC(=O)NC1C (stereo not drawn) | 0.0 | -3.7 | . | -0.6 | 27.0 | 310.7
CN(c1ccccc1)S(=O)(=O)c1cccc(NC(=O)C2=NNC(=O)CC2)c1 | -3.4 | -1.1 | 5.4* | 5.6 | 13.8 | 352.4
COc1ccccc1NC(=O)Nc1nc(CC(=O)Nc2cc(F)ccc2F)cs1 | -1.1 | ? | 96.5 | -4.5 | -6.3 | 240.9
CCOC(=O)N1CC(=O)Nc2ccc(Br)cc2C1c1ccccc1 (stereo not drawn) | 105.6* | -16.8 | 85.8 | -2.3 | 15.6 | 118.3
COC(=O)c1c(-c2ccc(OC)cc2)sc2ccc(N3CCOCC3)cc12 | -3.1 | 17.1 | 66.3* | 14.4 | -6.3 | 338.8
CCN(CC(=O)Nc1c(F)cccc1F)C(=O)CSc1nc(C)cc(C)n1 | 2.9 | 5.3 | 105.3 | -2.0 | -5.5 | 73.0
Cc1ccc(S(=O)(=O)CCC(=O)OCC(=O)NC2CCS(=O)(=O)C2)cc1 (stereo not drawn) | 24.5* | -1.8 | 107.0 | 1.7 | 37.7 | 202.6
Cc1c(NC(=O)COC(=O)c2cccn2C)c(=O)n(-c2ccccc2)n1C | -2.8 | 0.2 | 91.4 | -0.7 | -14.8 | 290.9
Cc1ccc(C)c(S(=O)(=O)NCC(=O)OCC(=O)Nc2sccc2C(N)=O)c1 | . | . | 96.2 | . | 36.0 | .
CCN1CCN(C(=O)C2c3cc(OC)c(OC)cc3C(=O)N(C)C2c2ccc(SC)cc2)CC1 (stereo not drawn) | -7.5 | 28.7 | 103.1 | 28.2* | 2.6 | 218.1

Bioassay records (PubChem BioAssay)
